Experimental data taken from publication PMC8521395 (Journal of Antimicrobial Chemotherapy, 2021).
One block for each compound: values may come before it.

What was measured:
Format in all cases: cell-based, Escherichia coli
[1] = system: WT carrying pCC:nrdAByfaE; assay: Time-kill assay, WT carrying pCC:nrdAByfaE; details: 50 μM HU, 5 h, MHB-I
[2] = system: E. coli; assay: MIC of chloramphenicol and nalidixic acid in AB medium; details: printed as the concentration equal to 10×MIC
[3] = system: Strain SMR14350; assay: In vivo double-stranded DNA break visualization; details: ciprofloxacin 0.0125 mg/L, 4 h, AB medium, mean±SD of three determinations
Summary of the method: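 E. coli Gam-GFP reporter strain SMR14350 grown exponentially at 37°C in AB minimal medium (10 mg/L thiamine, 0.2% glucose, 0.5% casamino acids), diluted to OD450 0.05. PNA-peptide test compound (8 μM) or ciprofloxacin (0.0125 mg/L) added with anhydrotetracycline (10 mg/L) to induce Gam-GFP, for 4 h. Foci scored by fluorescence microscopy in three independent experiments (2553–3860 cells per condition).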

[4] = system: WT E. coli cells; assay: Macromolecular synthesis; details: nalidixic acid 40 mg/L (10×MIC), AB medium without casamino acids, single experiment
[5] = system: MG1655; assay: MIC determination by broth microdilution; details: MG1655, non-cation-adjusted Mueller-Hinton broth (MHB-I), low-binding plastic, 37°C, 18 h, turbidity OD595
[6] = system: NrdA protein; assay: Western-blot analysis of NrdA protein level; details: 8 μM PNA-peptide, 3 h, AB medium, WT cells, band intensity relative to WT

Compound: NC(=O)NO [HU, hydroxyurea]
- reduction in cfu/mL, HU alone [1]: < 1 log

- 10×MIC [2]: 80 µg/mL
Compound: O=C(N[C@H](CO)[C@H](O)c1ccc([N+](=O)[O-])cc1)C(Cl)Cl [chloramphenicol]

Compound: O=C(O)c1cn(C2CC2)c2cc(N3CCNCC3)c(F)cc2c1=O [ciprofloxacin]
- percentage of cells with Gam-GFP foci [3]: 51.9 ± 6.9%

- 10×MIC [2]: 40 µg/mL
Compound: CCn1cc(C(=O)O)c(=O)c2ccc(C)nc21 [nalidixic acid]
- DNA synthesis (DNA replication) [4]: faster cessation of DNA replication

Compound: H-(KFF)3K-eg1-ATTGAT TGC G -NH2 [PNA5866]
- MIC [5]: 16 µM
- decrease of cellular NrdA protein level [6]: did not inhibit NrdA protein levels
